Source: ChEMBL document CHEMBL1142365, “Synthesis and evaluation of stilbenylbenzoxazole and stilbenylbenzothiazole derivatives for detecting beta-amyloid fibrils” (Bioorg Med Chem Lett, 2008)

Assay: Displacement of [125I]TZDM from beta amyloid protein 42
Summary of the method: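 Competition binding against [125I]TZDM on pre-formed Ab42 aggregates. Mixtures incubated 3 h at room temperature. Bound and free radioligand separated by vacuum filtration through GF/B filters, then two washes with 10% EtOH at room temperature. Filter-bound radioactivity counted by gamma counter. Ki obtained by nonlinear regression of the inhibition data.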

| SMILES | Ki [nM] |
| --- | --- |
| Nc1ccc(/C=C/c2ccc(-c3nc4cc(OCCF)ccc4s3)cc2)cc1 | 0.41 |
| CNc1ccc(/C=C/c2ccc(-c3nc4cc(OCCF)ccc4s3)cc2)cc1 | 0.1 |
| Nc1ccc(/C=C/c2ccc(-c3nc4cc(OCCF)ccc4o3)cc2)cc1 | 0.32 |
| CNc1ccc(/C=C/c2ccc(-c3nc4cc(OCCCF)ccc4s3)cc2)cc1 | 0.38 |
| CN(C)c1ccc(/C=C/c2ccc(-c3nc4cc(OCCCF)ccc4s3)cc2)cc1 | 0.49 |
| CNc1ccc(/C=C/c2ccc(-c3nc4ccc(OCCF)cc4o3)cc2)cc1 | 0.5 |
| Nc1ccc(/C=C/c2ccc(-c3nc4ccc(OCCF)cc4o3)cc2)cc1 | 0.47 |
| CNc1ccc(/C=C/c2ccc(-c3nc4cc(OCCCF)ccc4o3)cc2)cc1 | 0.45 |
| CN(C)c1ccc(/C=C/c2ccc(-c3nc4cc(OCCF)ccc4s3)cc2)cc1 | 0.35 |
| Nc1ccc(/C=C/c2ccc(-c3nc4ccc(OCCCF)cc4o3)cc2)cc1 | 0.59 |
| CN(C)c1ccc(/C=C/c2ccc(-c3nc4ccc(OCCCF)cc4s3)cc2)cc1 | 0.12 |
| CNc1ccc(/C=C/c2ccc(-c3nc4ccc(OCCCF)cc4s3)cc2)cc1 | 0.48 |
| CNc1ccc(/C=C/c2ccc(-c3nc4ccc(OCCF)cc4s3)cc2)cc1 | 0.52 |
| CN(C)c1ccc(/C=C/c2ccc(-c3nc4ccc(OCCF)cc4s3)cc2)cc1 | 0.57 |
| Nc1ccc(/C=C/c2ccc(-c3nc4ccc(OCCF)cc4s3)cc2)cc1 | 0.59 |
| CN(C)c1ccc(/C=C/c2ccc(-c3nc4ccc(OCCCF)cc4o3)cc2)cc1 | 0.46 |
| CNc1ccc(/C=C/c2ccc(-c3nc4ccc(OCCCF)cc4o3)cc2)cc1 | 0.68 |
| CN(C)c1ccc(/C=C/c2ccc(-c3nc4ccc(OCCF)cc4o3)cc2)cc1 | 0.45 |
| CN(C)c1ccc(/C=C/c2ccc(-c3nc4cc(OCCCF)ccc4o3)cc2)cc1 | 0.47 |
| CN(C)c1ccc(/C=C/c2ccc(-c3nc4cc(OCCF)ccc4o3)cc2)cc1 | 0.44 |
| CNc1ccc(/C=C/c2ccc(-c3nc4cc(OCCF)ccc4o3)cc2)cc1 | 0.74 |
| Nc1ccc(/C=C/c2ccc(-c3nc4cc(OCCCF)ccc4o3)cc2)cc1 | 0.45 |
| Nc1ccc(/C=C/c2ccc(-c3nc4ccc(OCCCF)cc4s3)cc2)cc1 | 0.55 |
| Nc1ccc(/C=C/c2ccc(-c3nc4cc(OCCCF)ccc4s3)cc2)cc1 | 0.42 |
| [11CH3]Nc1ccc(-c2nc3ccc(O)cc3s2)cc1 [PITTSBURGH COMPOUND B] | 0.77 |
